Results reported in ChEMBL document CHEMBL4177580, “New 5-HT1A, 5HT2A and 5HT2C receptor ligands containing a picolinic nucleus: Synthesis, in vitro and in vivo pharmacological evaluation” (Bioorg Med Chem, 2017).
Activity calls are given as the source filed them.

Assays:
[1] = target: T1, Adrenergic receptor alpha-1 (Rattus norvegicus, UniProt P15823+P23944+P43140); assay: Displacement of [3H]prazosin from adrenergic alpha1 receptor in rat cerebral cortex
T1 sequence (P15823 whole entry): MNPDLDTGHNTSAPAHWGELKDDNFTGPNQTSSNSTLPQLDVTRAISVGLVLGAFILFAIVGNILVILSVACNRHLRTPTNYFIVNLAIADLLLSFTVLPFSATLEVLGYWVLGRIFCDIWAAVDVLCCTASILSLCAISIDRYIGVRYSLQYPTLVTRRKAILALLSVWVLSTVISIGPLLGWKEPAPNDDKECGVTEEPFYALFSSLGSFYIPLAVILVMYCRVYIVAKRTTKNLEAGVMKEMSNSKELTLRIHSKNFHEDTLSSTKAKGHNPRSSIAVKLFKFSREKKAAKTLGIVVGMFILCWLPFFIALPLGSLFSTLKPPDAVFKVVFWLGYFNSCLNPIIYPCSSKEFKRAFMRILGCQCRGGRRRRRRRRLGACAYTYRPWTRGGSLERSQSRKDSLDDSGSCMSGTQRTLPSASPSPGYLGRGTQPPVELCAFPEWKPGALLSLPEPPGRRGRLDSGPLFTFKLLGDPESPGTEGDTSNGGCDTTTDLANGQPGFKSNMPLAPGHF
T1 sequence (P23944 whole entry): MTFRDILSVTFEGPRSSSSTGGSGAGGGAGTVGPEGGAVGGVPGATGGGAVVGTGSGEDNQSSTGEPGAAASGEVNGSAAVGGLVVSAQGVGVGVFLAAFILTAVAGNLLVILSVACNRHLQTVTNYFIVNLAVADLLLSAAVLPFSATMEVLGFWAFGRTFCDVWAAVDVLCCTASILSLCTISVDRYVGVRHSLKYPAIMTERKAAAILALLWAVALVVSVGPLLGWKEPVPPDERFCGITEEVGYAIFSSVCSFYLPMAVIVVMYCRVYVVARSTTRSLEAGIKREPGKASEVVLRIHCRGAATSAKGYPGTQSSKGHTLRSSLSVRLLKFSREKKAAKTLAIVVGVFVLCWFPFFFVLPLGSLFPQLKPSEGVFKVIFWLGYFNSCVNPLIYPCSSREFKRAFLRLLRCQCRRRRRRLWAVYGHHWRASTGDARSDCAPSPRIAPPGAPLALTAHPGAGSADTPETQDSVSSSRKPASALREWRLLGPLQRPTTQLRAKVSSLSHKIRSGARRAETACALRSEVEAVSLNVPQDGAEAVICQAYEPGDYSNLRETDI
T1 sequence (P43140 whole entry): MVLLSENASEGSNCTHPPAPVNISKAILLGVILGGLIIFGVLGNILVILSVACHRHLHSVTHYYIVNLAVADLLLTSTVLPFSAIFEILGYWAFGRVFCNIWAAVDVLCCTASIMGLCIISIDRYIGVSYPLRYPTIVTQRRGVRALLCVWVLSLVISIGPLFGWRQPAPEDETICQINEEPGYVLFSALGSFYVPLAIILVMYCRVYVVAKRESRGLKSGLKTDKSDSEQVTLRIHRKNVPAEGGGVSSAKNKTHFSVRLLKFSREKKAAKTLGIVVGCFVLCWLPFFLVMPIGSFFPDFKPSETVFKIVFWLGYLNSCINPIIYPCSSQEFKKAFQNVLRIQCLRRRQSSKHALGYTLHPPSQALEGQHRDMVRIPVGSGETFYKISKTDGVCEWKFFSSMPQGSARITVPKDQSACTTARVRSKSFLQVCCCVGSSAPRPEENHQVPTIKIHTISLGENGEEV

D(2) dopamine receptor = D(2) dopamine receptor (Homo sapiens, UniProt P14416); assay: Displacement of [3H]methyl-spiperone from human recombinant dopamine D2 receptor expressed in HEK293 cells; type: cell-based
D(2) dopamine receptor, sequence (P14416 whole entry): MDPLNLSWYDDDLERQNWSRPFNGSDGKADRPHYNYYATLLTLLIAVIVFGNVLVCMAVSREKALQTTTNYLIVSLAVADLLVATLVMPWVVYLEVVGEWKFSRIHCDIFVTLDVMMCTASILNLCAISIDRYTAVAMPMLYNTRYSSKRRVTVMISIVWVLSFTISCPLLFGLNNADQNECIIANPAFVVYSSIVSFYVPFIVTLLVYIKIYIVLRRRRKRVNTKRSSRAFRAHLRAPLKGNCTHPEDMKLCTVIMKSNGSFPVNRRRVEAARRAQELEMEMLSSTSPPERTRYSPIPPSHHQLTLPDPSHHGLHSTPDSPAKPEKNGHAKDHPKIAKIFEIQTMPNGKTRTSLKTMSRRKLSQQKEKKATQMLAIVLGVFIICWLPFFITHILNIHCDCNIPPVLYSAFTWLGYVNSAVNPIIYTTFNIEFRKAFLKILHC

Mus musculus [2] = assay: Toxicity in Swiss albino mouse assessed as induction of impairment of motor coordination by measuring reduction in time spent on rota-rod at 30 mg/kg, ip dosed 60 mins before test by rotarod test; type: organism-based; conditions: in vivo, 1 h
Procedure, shortened: (§1)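 Rotarod in male Swiss mice, i.p. dosing 60 min pre-test: impairment is inability to stay 1 min on a rod turning at 18 rpm, after 3 days of daily training. Mean ± SEM of 2 independent experiments; one-way ANOVA with Dunnett's.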

Mus musculus [3] = assay: Toxicity in Swiss albino mouse assessed as induction of impairment of motor coordination by measuring reduction in time spent on rota-rod at 60 mg/kg, ip dosed 60 mins before test by rotarod test; type: organism-based; conditions: in vivo, 1 h; procedure, shortened: as §1
Mus musculus [4] = assay: Toxicity in Swiss albino mouse assessed as effect on motor coordination at 1.875 to 7.5 mg/kg, ip dosed 60 mins before test by Chimney test; type: organism-based; conditions: in vivo, 1 h, in the assay text read “3.75 to 60 mg/kg” for “1.875 to 7.5 mg/kg”
Procedure, shortened: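 Chimney test in male Swiss mice after i.p. dosing 60 min earlier: impairment defined as failure to climb backwards up a tube (3 cm inner diameter, 25 cm long) within 60 s. Animals pre-trained once daily for 3 days. One-way ANOVA with Dunnett's.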

Mus musculus [5] = assay: Toxicity in Swiss albino mouse assessed as reduction in spontaneous locomotor activity at 30 mg/kg, ip dosed 60 mins before test and measured after 6 mins; type: organism-based; conditions: in vivo, 0.1 h
Procedure, shortened: (§2)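 Spontaneous locomotion: mice dosed i.p. 60 min before being placed individually in an actometer for 30 min. Distance travelled read at 6 and 30 min. Cages cleaned with 70% ethanol between animals. One-way ANOVA with Dunnett's; mean ± SEM of one experiment.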

Mus musculus [6] = assay: Toxicity in Swiss albino mouse assessed as reduction in spontaneous locomotor activity at 60 mg/kg, ip dosed 60 mins before test and measured after 6 mins; type: organism-based; conditions: in vivo, 0.1 h; procedure, shortened: as §2
Mus musculus [7] = assay: Toxicity in Swiss albino mouse assessed as reduction in spontaneous locomotor activity at 30 mg/kg, ip dosed 60 mins before test and measured after 30 mins; type: organism-based; conditions: in vivo, 0.5 h; procedure, shortened: as §2
Mus musculus [8] = assay: Toxicity in Swiss albino mouse assessed as reduction in spontaneous locomotor activity at 60 mg/kg, ip dosed 60 mins before test and measured after 30 mins; type: organism-based; conditions: in vivo, 0.5 h; procedure, shortened: as §2
Mus musculus [9] = assay: Toxicity in Swiss albino mouse assessed as reduction in spontaneous locomotor activity at 15 mg/kg, ip dosed 60 mins before test and measured after 30 mins; type: organism-based; conditions: in vivo, 0.5 h; procedure, shortened: as §2
Mus musculus [10] = assay: Induction of hypothermia in Swiss albino mouse assessed as reduction in body temperature at 15 mg/kg, ip measured after 120 mins post dose; type: functional, organism-based
Procedure, shortened: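 Normothermic male Swiss mice; rectal thermistor readings over 180 min. Baseline is the mean of readings 60 and 30 min before dosing; readings at 30, 60, 90, 120 min post-injection; Δt = tf − ti. Test compounds i.p. (DMSO/methylcellulose); 8-OH-DPAT (5 mg/kg) and WAY 100635 (0.1 mg/kg) s.c. in water. Two-way ANOVA, Bonferroni.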

Mus musculus [11] = assay: Antidepressant-like activity in Swiss albino mouse assessed as reduction in immobility time at 1.875 mg/kg, ip dosed 1 hr before test by forced swimming test; type: functional, organism-based
Procedure, shortened: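 Male Swiss albino mice (18–24 g), compound i.p. in 0.1% DMSO/0.5% methylcellulose 1 h pre-test. Porsolt swim: cylinder 25 cm high, 10 cm diameter, 10 cm water at 23–25°C, 6 min session; immobility scored over last 4 min. Blind observer; one-way ANOVA with Dunnett's; mean ± SEM.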

Mus musculus [12] = assay: Toxicity in Swiss albino mouse assessed as reduction in spontaneous locomotor activity at 1.875 mg/kg, ip dosed 60 mins before test; type: organism-based; conditions: in vivo, 1 h; procedure, shortened: as §2
Mus musculus [13] = assay: Anxiolytic-like activity in Swiss albino mouse assessed as increase in time spent in open arms at 1.875 to 7.5 mg/kg measured for 5 mins test period by elevated plus maze test; type: functional, organism-based

## O=C(NCCN1CCN(c2ccc(Cl)cc2)CC1)c1ccccn1
[1]
  Ki: 0.076 µM
D(2) dopamine receptor
  Ki: 2.3 µM
Mus musculus [2]
  Activity: Toxic
Mus musculus [3]
  Activity: Toxic
Mus musculus [4]
  Activity: Non-Toxic
Mus musculus [5]
  Activity: Toxic
Mus musculus [6]
  Activity: Toxic
Mus musculus [7]
  Activity: Toxic
Mus musculus [8]
  Activity: Toxic
Mus musculus [9]
  Activity: Toxic
Mus musculus [10]
  Activity: Active
Mus musculus [11]
  Activity: Active
Mus musculus [12]
  Activity: Non-Toxic
Mus musculus [13]
  Activity: Active
